hIAP inh: blocks human intestinal alkaline phosphatase. purified IAP, CDP-Star luminescence, 30 min. inhibition, % at 10 µM. 0.12% of 330,000 active. AID 2544;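 active = inhibition reaching a set limit with compound at 10 µM in the primary screen, cut at about 35% in these data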;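 note: plate controls were DMSO wells with enzyme for no effect and no-enzyme buffer wells for full effect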
Target sequence (P09923 whole entry, looked up): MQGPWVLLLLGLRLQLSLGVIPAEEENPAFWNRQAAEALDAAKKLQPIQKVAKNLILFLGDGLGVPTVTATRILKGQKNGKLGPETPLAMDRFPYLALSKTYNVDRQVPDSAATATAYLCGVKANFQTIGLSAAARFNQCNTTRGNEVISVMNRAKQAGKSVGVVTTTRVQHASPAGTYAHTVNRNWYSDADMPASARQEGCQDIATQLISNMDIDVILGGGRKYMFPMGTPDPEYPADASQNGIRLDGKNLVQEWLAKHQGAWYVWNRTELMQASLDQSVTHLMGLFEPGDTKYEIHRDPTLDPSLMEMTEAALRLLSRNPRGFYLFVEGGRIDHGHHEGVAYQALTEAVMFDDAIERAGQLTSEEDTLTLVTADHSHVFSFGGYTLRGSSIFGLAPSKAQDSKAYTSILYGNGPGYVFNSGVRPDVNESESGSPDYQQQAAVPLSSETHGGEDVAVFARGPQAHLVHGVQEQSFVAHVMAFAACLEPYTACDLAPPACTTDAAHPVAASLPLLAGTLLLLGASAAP
bIAP inh: blocks bovine intestinal alkaline phosphatase activity. 190,000 tested, under 10 active. AID 1019. purified bovine IAP, CDP-star luminescence, 30 min. inhibition, % at 20 µM;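 active = over 50% inhibition of intestinal alkaline phosphatase at 20 µM in the single-dose screen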
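Incubation: 30 min reaction at room temperature / Material: purified bovine intestinal alkaline phosphatase (IAP) enzyme / Input: enzyme at 1/65,000,000 dilution / Dosing: 20 µM single dose / Signal: CDP-star luminescence signal / Reagent: CDP-star chemiluminescent phosphatase substrate, 30 µM final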
bIAP act: increases bovine intestinal alkaline phosphatase activity. purified bovine IAP, CDP-star luminescence, 30 min; stronger effect = higher value; fold of DMSO-control signal, blank-subtracted. AID 1016. activation factor at 20 µM. 0.17% of 200,000 active;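 active = activation factor of 2 or more at 20 µM, a signal rise over negative controls twice the positive control's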
mIAP inh: mouse IAP inhibition | inhibition, % at 10 µM | purified mouse IAP, CDP-Star luminescence, 30 min | 0.2% of 330,000 active | AID 2806;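 active = inhibition of at least 40% at 10 µM in the primary screen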;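 note: plate controls were DMSO with enzyme for no effect and no enzyme wells for full effect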
hIAP activ: human IAP activation | purified human IAP, CDP-Star luminescence, 30 min; stronger effect = higher value; 1 = vehicle-only enzyme, 0 = enzyme-free background | AID 2524 | 0.16% of 330,000 active | activation factor at 10 µM;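 active = activation factor of the enzyme at least 2-fold when tested at 20 µM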
mIAP activ: increases mouse intestinal alkaline phosphatase activity; 0.24% of 330,000 active; activation factor at 10 µM; muIAP, CDP-Star luminescence, 30 min; stronger effect = higher value; 1 = vehicle-only enzyme signal, 0 = enzyme-free wells; AID 2805;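 active = activation factor of at least 2 at 20 µM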
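System: mouse IAP enzyme. Reagent: CDP-Star chemiluminescent phosphatase substrate. Benchmarks: DMSO wells, no-enzyme wells. Times: 30 min enzyme-substrate-compound incubation at room temperature. Detection: luminescence from enzymatic CDP-Star hydrolysis. Doses: test compounds delivered from DMSO solution.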
hIAP act confirm: human IAP activation confirmation | shares compounds with hIAP activ | purified IAP, CDP-Star luminescence, 30 min; stronger effect = lower value | activation (%Activity, negative = activation), % at 8.3 µM | 10% of 880 active;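 active = at least twofold enzyme activation in any of six single-dose repeats, which the averaged readout prints as negative percent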
The depositor's hits bear a star; . = not tested or not shown. Most compounds without a hit are left out; they make up all but 0.77% or so of the library.

SMILES | hIAP inh | bIAP inh | bIAP act | mIAP inh | hIAP activ | mIAP activ | hIAP act confirm
O=C(O)c1cc(N2C(=O)CCC2=O)ccc1Cl | 1.7 | . | . | 1.2 | 0.983 | 0.988 | .
COc1cc(OC)cc(C(=O)NNC(=O)c2nn(C)c(=O)c3ccccc23)c1 | -106.4 | . | . | -3.7 | 2.06* | 1.04 | 23.2
Cc1ccc(NC(=O)CCCN2C(=O)/C(=C/C=C/c3ccccc3)SC2=S)cc1 | 15.3 | 31.8 | 0.7 | 17.3 | 0.847 | 0.827 | .
COc1ccc(S(=O)(=O)NNC(=O)C(=O)NNc2ccccn2)cc1 | -202.0 | . | . | 14.6 | 3.02* | 0.854 | 5.8
O=C(NNc1ncnc2c1cnn2-c1ccc(F)cc1)c1ccco1 | -163.3 | . | . | 1.3 | 2.63* | 0.987 | -47.2*
c1ccc(-n2ncc3c2ncn2cnnc32)cc1 | 82.5* | . | 0.4 | -3.7 | 0.175 | 1.04 | -18.2
Oc1ccc(-c2cn3ccccc3n2)cc1O | 49.3* | . | . | 2.8 | 0.507 | 0.972 | 12.2
Cc1ccc(C(CNS(=O)(=O)c2ccc(F)cc2C)N2CCN(C)CC2)cc1 (stereo unspecified) | -5.3 | . | . | -5.1 | 1.05 | 1.05 | .
O=C(NNC(=O)c1ccccc1Br)c1ccc2nc[nH]c2c1 | -102.7 | . | . | 9.7 | 2.03* | 0.903 | -10.5
CCOc1ccccc1CN1CCC(n2nccc2NC(=O)CCCc2ccccc2)CC1 | -225.4 | . | . | -44.0 | 3.25* | 1.44 | -23.6
Cc1ccc(NCc2ccc([N+](=O)[O-])s2)cc1 | 36.8* | . | . | 6.0 | 0.632 | 0.94 | 26.1
CC1=NN(c2nc3ccccc3[nH]2)C(=O)/C1=C/N(C)C | -128.1 | -14.7 | 1.1 | -6.3 | 2.28* | 1.06 | -57.0*
O=C(O)CCN1C(=O)/C(=C/c2ccc(-c3nc4ccccc4s3)o2)SC1=S | 15.5 | 38.3 | 0.6 | 36.6 | 0.845 | 0.634 | .
CC(=O)NNc1ncnc2c1cnn2-c1ccc(C)c(C)c1 | -147.7 | -48.8 | 1.5 | 14.5 | 2.48* | 0.855 | -77.6
O=C(NNC(=S)NC(=O)c1ccccc1)c1cccnc1 | -147.6 | . | . | 17.4 | 2.48* | 0.826 | -320.1*
Cc1c(C(=O)Nc2ccccc2-c2ccccc2)cccc1[N+](=O)[O-] | 8.8 | 25.9 | 0.7 | 10.6 | 0.912 | 0.894 | .
CC1=NN(Cc2ccccc2)C(=O)/C1=C\c1ccc(N(C)C)cc1 | 36.6* | 39.0 | 0.6 | 23.0 | 0.634 | 0.77 | 65.6
Cc1ccc(NC(=O)CCNS(=O)(=O)c2ccc3[nH]c(=O)oc3c2)cc1C | -22.9 | . | . | 9.6 | 1.23 | 0.904 | .
Nc1ccc(S(=O)(=O)N2CCc3ccccc32)cc1 | 38.1* | . | . | -3.2 | 0.619 | 1.03 | -25.7
CCOCCCNc1nc2c(C)cccn2c(=O)c1/C=C1\SC(=S)N(C(C)CC)C1=O (stereo unspecified) | 36.2* | . | . | 30.0 | 0.638 | 0.7 | 0.5
CCOC(=O)c1ccc(NC(=O)NCc2ccccc2)cc1 | -3.4 | 9.0 | 0.9 | -38.5 | 1.03 | 1.39 | .
CCN(C[C@H]1N[C@@](CC)(C(=O)OC)[C@H]2C(=O)N(C)C(=O)[C@@H]12)C(=O)C1CCCCC1 | -4.1 | . | . | -4.3 | 1.04 | 1.04 | .
O=C(COc1ccc(Cl)cc1)OCC(=O)N1CCCc2ccccc21 | 35.8* | 12.8 | 0.9 | 43.9* | 0.642 | 0.561 | -20.0
NC(=O)c1sc2nc(-c3cccnc3)ccc2c1N | 14.1 | . | . | 1.0 | 0.859 | 0.99 | .
Cc1ccc(N(C(=O)c2ccn[nH]2)C(C(=O)NC2CCCC2)c2cccs2)cc1 (stereo unspecified) | -203.4 | -16.8 | 1.2 | -96.5 | 3.03* | 1.97 | -54.5
SMILES | hIAP inh | bIAP inh | bIAP act | mIAP inh | hIAP activ | mIAP activ | hIAP act confirm
CCN(CC(=O)Nc1ccccc1SC)Cc1nc2ccccc2c(=O)[nH]1 | -39.2 | . | . | 2.9 | 1.39 | 0.971 | .
O=C(CNc1ccc(F)cc1Cl)Nc1cccc(S(=O)(=O)N2CCCCC2)c1 | -14.2 | . | . | -89.4 | 1.14 | 1.89 | .
O=[N+]([O-])c1ccc(Nc2ccccc2)c2nonc12 | 38.5* | . | . | 20.5 | 0.615 | 0.795 | -18.0
COc1ccccc1/C=C/C(=O)OCC(=O)Nc1c(C)nn(-c2ccccc2)c1C | -1.7 | . | . | -3.3 | 1.02 | 1.03 | .
O=C(Nc1cccc(Cl)c1)NC1CCCCC1 | -8.9 | 5.6 | 0.9 | -92.9 | 1.09 | 1.93 | .
O=C(NNC(=O)c1n[nH]c2ccccc12)c1ccccc1 | -80.3 | . | . | 21.8 | 1.8 | 0.782 | .

Assay outcomes as filed in PubChem BioAssay.
